Compound activity (PubChem BioAssay)
This is one part of a sample in which hits are shown more often than they occur.
Jurkat NFkB inh – inhibitors of induced NF-kB luciferase reporter, primary screen, TCR NF-kB activation inhibitor project, cell-based, luminescence, uHTS. Jurkat, PMA/ionomycin-induced NF-kB luciferase reporter. 330,000 tested, 0.53% active. AID 435003, 2010. inhibition, % at 4 µM; in the data active = inhibition above about 50%
CHOP UPR activ – activators of apoptotic CHOP UPR arm, primary screen, cell-based, CHO-CHOP luciferase reporter, luminescence, uHTS. UPR activation; percent of tunicamycin response over DMSO baseline. AID 449763, 2010. activation, % at 10 µM. 330,000 tested, 0.34% active;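 active = at 10 µM dose, activation of 40% or more, normalized to positive control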;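 note: 100% = tunicamycin at 10 µg/mL and 0% = DMSO alone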
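System: CHO-CHOP luciferase reporter cell line | Buffer or medium: F12 medium containing 10% fetal bovine serum | Doses: One dose, 10 µM in 0.5% DMSO | Times: 6 h compound exposure at 37 °C after overnight seeding | Signal: Luciferase luminescence | Read-out: % activation vs tunicamycin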
UPR XBP1 act – activators of adaptive XBP1 UPR arm, primary screen, cell-based, CHO-XBP1 luciferase reporter, luminescence, uHTS. AID 463104, 2010. activation, % at 20 µM. IRE1-XBP1 UPR activation; percent of tunicamycin response, DMSO as zero. 330,000 tested, 0.33% active;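 active = versus positive control, 20 µM dose yields 30% or more activation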;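 note: 100% = tunicamycin at 10 µg/mL and 0% = DMSO only wells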
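assay system = CHO-XBP1 luciferase reporter cells | amount = 1000 cells/well | buffer or medium = F12 plus 10% FBS | compound dosing = single point, 20 µM final compound, 1% DMSO | incubation = 16-18 h cell attachment at 37 °C, then 6 h compound exposure | detection = Steady-Glo luminescence read | controls = tunicamycin 10 µg/mL and vehicle-only wells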
697 NFkB inh – inhibitors of PMA/ionomycin-induced NF-kB reporter, 697 cells, primary screen, B-cell NF-kB inhibitor project, cell-based, luminescence, uHTS. 330,000 tested, 0.33% active. 697 B-cell NF-kB luciferase reporter, 16 h. inhibition, % at 4 µM. AID 435022, 2010; in the data active = inhibition above about 35%
CHOP inh – inhibitors of CHOP promoter induction, primary screen, cell-based, unfolded protein response, luciferase reporter; CHO-K1 CHOP-promoter luciferase, tunicamycin-induced, 15-18 h; inhibition, % at 10 µM; 220,000 tested, 3.8% active;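 active = compounds that reduced the stress-induced luciferase reporter signal by more than about 70% of percent inhibition, limit read from the data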;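 note: 0% = tunicamycin plus vehicle and 100% = wells without tunicamycin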
Active calls of the source: *; · = not tested or not shown.

SMILES | Jurkat NFkB inh | CHOP UPR activ | UPR XBP1 act | 697 NFkB inh | CHOP inh
Cc1ccc(CCNC(=O)C2CCN(S(=O)(=O)c3ccc4nc5c(c(C(=O)O)c4c3)CCCC5)CC2)cc1 | -1 | 0 | -4 | -3 | ·
C=CCN(CC=C)CCOc1cccc(Oc2ccccc2)c1 | 11 | 2 | 3 | -9 | 87*
COc1ccc(N2C(=O)CC(Sc3ncn[nH]3)C2=O)c(OC)c1 (centres undefined) | 10 | 11 | -1 | 25 | 91*
Cc1cccc(NC(=O)c2ccccc2NC(=O)C2CCCCC2)c1C | 0 | -2 | -4 | -16 | 78*
CCOC(=O)C(=N/O)/C(C)=N/NC(=O)C(=O)Nc1ccc(Cl)cc1 | 9 | 6 | -2 | 6 | 73*
CN1/C(=C\C(=O)Nc2ccc(Cl)cc2)C(C)(C)c2ccccc21 | -18 | 0 | -1 | -3 | 39
CN(C(=O)C1CCC(=O)N(Cc2cccc(F)c2)C1)C1CCCCC1 (centres undefined) | -88 | 5 | -3 | -94 | ·
CCOc1ccccc1CN1CCNC(=O)C1CC(=O)NCc1nccn1CC (centres undefined) | 17 | 0 | -1 | 2 | ·
O=C(CSc1nc2ccccc2o1)Nc1nc2ccc(Br)cc2s1 | -18 | 2 | 3 | -15 | 93*
Cc1ccc2nc(SCC(=O)NCc3ccccc3)nc(=O)n2c1 | 5 | 0 | 0 | 3 | ·
CCC(C)Sc1nc2c(cnn2-c2ccccc2)c(=O)[nH]1 (centres undefined) | 15 | -1 | 8 | 7 | 78*
O=[N+]([O-])c1cccnc1N1CCC(c2cc(-c3ccc(Cl)cc3Cl)n[nH]2)CC1 | -13 | -1 | 1 | 0 | 92*
CC(C)(C)c1cccc(/C=N/O)c1O | 12 | 1 | 3 | -4 | 75*
O=C(NC1CCCC1)C(c1ccc(F)cc1)N(Cc1ccccc1Cl)C(=O)CCl (centres undefined) | -4 | 10 | 6 | -52 | 108*
C#CCn1c(CCNC(=O)c2ccco2)nc2ccccc21 | -2 | 1 | 0 | 10 | ·
CCN(CCCNC(=O)CN1C(=O)COc2ccccc21)c1cccc(C)c1 | 9 | 0 | -5 | 16 | 86*
O=C(NCC1OCCc2ccccc21)c1ccc(NC(=O)c2ccc(Cl)cc2Cl)cc1 (centres undefined) | 8 | 1 | 11 | -21 | 98*
COc1ccccc1NC(=O)Cn1cncc1-c1ccc([N+](=O)[O-])cc1 | 11 | 0 | -2 | 0 | -14
CCN1C(=O)/C(=C2/C(=O)N3c4c(cc(OC(C)=O)cc42)C(C)=CC3(C)C)SC1=S | 4 | -1 | 2 | 11 | 13
COc1ccc(C(=O)OCC(O)COC(=O)c2ccc(OC)cc2)cc1 | 7 | 1 | -2 | 19 | ·
NC(=O)C1CCN(C(=O)c2ccc(Cl)c(S(=O)(=O)N3CCCCCC3)c2)CC1 | -12 | 1 | -2 | -10 | ·
Cc1ccc(C)c(S(=O)(=O)N2CCN(C(=O)CCCc3c[nH]c4ccccc34)CC2)c1 | 16 | 1 | -2 | -20 | ·
COc1cc(/C=c2\s/c(=C(/C#N)C(=O)N3CCCC3)n(-c3ccccc3)c2=O)ccc1O | 14 | 7 | 7 | 30 | 95*
COc1ccc(Nc2nc(Cl)nc(N3CCN(c4ccc(OC)cc4)CC3)n2)cc1 | -9 | 2 | -3 | -9 | 93*
Cc1c(CCC(=O)NCCCC(=O)O)c(=O)oc2cc3oc4c(c3cc12)CCCC4 | 3 | -5 | -10 | 32 | ·
SMILES | Jurkat NFkB inh | CHOP UPR activ | UPR XBP1 act | 697 NFkB inh | CHOP inh
Cc1ccc(-c2nnc(N3CCC(C)CC3)c3ccccc23)cc1 | -14 | 2 | 8 | -12 | 84*
C/C(=C\c1ccccc1)C(=O)N1CCN(c2cccc(C(F)(F)F)c2)CC1 | -27 | 8 | 0 | -7 | 82*
Cc1ccc(S(=O)(=O)NC(=O)Nc2cccc(S(=O)(=O)N(C)C)c2)cc1 | 1 | 1 | 0 | 15 | ·
CC(C)CC(NC(=O)C(NC(=O)C(Cc1ccc(OCc2ccccc2)cc1)NC(=O)OC(C)(C)C)C(C)C)C(N)=O (centres undefined) | -5 | 0 | -1 | -12 | 95*
CCN(CC)c1ccc(/C=N/Nc2nc3ccccc3[nH]2)c(O)c1 | 25 | 13 | 24 | -41 | 83*
CC(C)c1ccc(/C=N/n2cnnc2)cc1 | -15 | 1 | -2 | -26 | -9
Cc1ccc(S(=O)(=O)N(C)Cc2nc(-c3ccncc3)no2)cc1 | 20 | -3 | -1 | 2 | 25
COCc1cc(C)nc(SCC(=O)Nc2cccc(C)c2C)c1C#N | 3 | 2 | -4 | -20 | 32
CCn1c(CCl)nc2cc(S(=O)(=O)N3CCOCC3)ccc21 | 0 | 7 | -4 | 15 | ·
O=C(NCCCNC(=O)c1ccccc1)c1ccccc1 | -12 | -2 | -1 | 8 | ·
O=C1c2cccc([N+](=O)[O-])c2C(=O)N1c1cccnc1 | -18 | 0 | -3 | -25 | 19
COc1cc(/C=C2\SC(=O)N(Cc3ccc(Cl)cc3)C2=O)cc([N+](=O)[O-])c1O | · | · | · | · | 107*
O=CNn1cnc2c(oc3nc(-c4ccccc4)cc(-c4ccco4)c32)c1=O | 13 | 2 | 7 | 6 | 85*
CCn1c(=O)cc(OCC(=O)N2CCc3ccccc32)c2ccccc21 | · | · | · | · | 85*
Cc1ccc(-n2ncc3c(NCc4ccccc4)ncnc32)cc1 | -107 | 5 | 17 | -107 | 80*
CC(Sc1nncs1)C(=O)Nc1ccc2c(c1)OCCO2 (centres undefined) | -6 | 3 | 4 | 8 | ·
Clc1ccc(-c2nnnn2-c2ccc(Cl)c(Cl)c2)cc1Cl | -1 | -3 | 0 | -16 | 83*
CCN(CC)CCNC(=O)c1ccc(N2CCCCC2)c(NS(=O)(=O)c2ccc(C)cc2)c1 | -13 | -2 | 0 | -12 | 72*
Cc1ccc2[nH]c(CNC(=O)c3ccccc3F)cc2c1 | -16 | 1 | 1 | -12 | ·
O=C(Nc1ccc(Oc2ccccc2)nc1)C1CCN(Cc2ccco2)CC1 | 1 | 0 | -2 | 15 | ·
COc1ccc(-n2cc3ccc([N+](=O)[O-])cc3n2)cc1 | -146 | 4 | -1 | -233 | ·
Cn1c2ccccc2c2nnc(SCC(=O)Nc3cccc(O)c3)nc21 | -6 | 1 | 9 | 14 | ·
CC(C)(C)OC(=O)C[C@H]1C/C=C\C[C@@H](CC(=O)N[C@@H](CO)Cc2ccccc2)C(=O)NC[C@H](c2ccccc2)OC1=O | -8 | 0 | 1 | 1 | ·
Cc1ccc(Nc2nc(C)c(CCC(C)C)c(=O)[nH]2)cc1 | -35 | 2 | -7 | -42 | 78*
CNc1cc(CSC)nc(SCc2ccc(Cl)cc2Cl)n1 | -15 | 0 | 3 | 4 | 77*
